Results taken from ChEMBL document CHEMBL6083194, “Discovery and evaluation of 3-(2-isocyanobenzyl)-1H-indole derivatives as potential quorum sensing inhibitors for the control of Pseudomonas aeruginosa infections in vitro” (RSC Med Chem, 2024).
Converted amounts (≈) assume the structure as drawn. The source made the active and inactive calls. No cut-off for these calls is given here.

Experiments:
Pseudomonas aeruginosa [1] = test: Inhibition of pyocyanin production in Pseudomonas aeruginosa PAO1 at 1/2 time MIC incubated for 18 hrs; assay type: functional
In short: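 Overnight PAO1 in LB diluted to OD600 = 0.05, subcultured 5–7 h to mid-log, rediluted to OD600 = 0.05. 5 mL with compound grown 18 h at 37 °C, 200 rpm. Supernatant extracted with 3 mL chloroform, back-extracted into 0.2 M HCl, absorbance at 520 nm.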

[2] = Inhibition of quorum sensing system in Chromobacterium violaceum CV026
In short: (§1)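 Plate screen. CV026 grown overnight in LB with 50 μg ml−1 kanamycin; 15 μl seeded into 15 ml LB agar (1.0% agarose) containing 20 μM C4-HSL. PAO1 plates run in parallel. Test colonies inoculated by toothpick, incubated overnight at 37 °C. Ring of colourless viable cells around the colony scored as inhibition.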

Pseudomonas aeruginosa [3] = test: Inhibition of biofilm formation in Pseudomonas aeruginosa PAO1 incubated for 24 hrs crystal violet staining based SEM assay; assay type: functional, organism-based
Pseudomonas aeruginosa [4] = test: Inhibition of biofilm formation in Pseudomonas aeruginosa PAO1 at 1/2 times MIC incubated for 24 hrs crystal violet staining based SEM assay; assay type: functional
[5] = Inhibition of quorum sensing system in Pseudomonas aeruginosa PAO1; in short: as §1
Pseudomonas aeruginosa [6] = test: Inhibition of biofilm formation in Pseudomonas aeruginosa PAO1 at 1/4 times MIC incubated for 24 hrs crystal violet staining based SEM assay; assay type: functional
Pseudomonas aeruginosa [7] = test: Inhibition of rhamnolipid production in Pseudomonas aeruginosa PAO1 at 1/2 to 1/4 times MIC by orcinol method; assay type: functional, organism-based
In short: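 Overnight PAO1 diluted 1:100 into LB with compound, 37 °C, 180 rpm; DMSO control. Supernatant (100 μL) mixed with 900 μL 0.19% orcinol in 53% H2SO4, heated 30 min at 80 °C, cooled, read at 421 nm.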

Pseudomonas aeruginosa [8] = test: Antibacterial activity against Pseudomonas aeruginosa PAO1 by serial dilution method; assay type: functional
In short: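 PAO1 in LB, 37 °C. MIC by CLSI 2-fold serial dilution in Mueller–Hinton broth, inoculum 1–5 × 10^5 CFU mL−1, DMSO stocks. Growth curves: overnight culture diluted to OD600 = 0.05, subcultured to mid-log, rediluted to OD600 = 0.05, 3 mL with compound; OD620 read at 1, 3, 5, 7, 9, 11 and 24 h at 37 °C; DMSO negative control.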

| SMILES | inhibition [2] | inhibition [5] | MIC (Pseudomonas aeruginosa [8]) | inhibition (Pseudomonas aeruginosa [1]) | inhibition (Pseudomonas aeruginosa [3]) | inhibition (INH) (Pseudomonas aeruginosa [4]) | inhibition (INH) (Pseudomonas aeruginosa [6]) | inhibition (INH) (Pseudomonas aeruginosa [1]) | inhibition (Pseudomonas aeruginosa [7]) |
| --- | --- | --- | --- | --- | --- | --- | --- | --- | --- |
| Cc1cccc2c(Cc3ccccc3C#N)c[nH]c12 | Active; Showed Higher Activity | Active |  | Active | Dose-dependent-effect | 40% |  |  |  |
| Nc1ccccc1Cc1c[nH]c2ccccc12 | Active; Showed Higher Activity |  |  | Active; Showed Higher Activity Than Positive Control Rsv | Dose-dependent-effect |  |  |  |  |
| N#CCCc1c[nH]c2ccccc12 | Active; Showed Higher Activity | Active; Strong Inhibition Observed |  | Active | Dose-dependent-effect |  | 9% |  |  |
| N#Cc1c(Cl)cccc1Cc1c[nH]c2ccccc12 | Active | Active; Strong Inhibition Observed |  | Active | Dose-dependent-effect | 1% |  |  |  |
| CC(C)(C)OC(=O)n1c(-c2ccccc2)c(Cc2ccccc2C#N)c2ccccc21 |  |  |  | Active; Showed Higher Activity Than Positive Control Rsv | Dose-dependent-effect |  |  |  |  |
| Cc1[nH]c2ccccc2c1Cc1ccccc1C#N |  | Active |  | Active | Dose-dependent-effect | 13% |  |  |  |
| CC(c1ccccc1C#N)c1c[nH]c2ccccc12 (configuration not stated) |  | Active; Strong Inhibition Observed |  | Active | Dose-dependent-effect |  |  |  |  |
| N#Cc1ccccc1Cc1c[nH]c2cc(Br)ccc12 |  |  |  | Active | Dose-dependent-effect | 21% |  |  |  |
| N#Cc1ccccc1Cc1c[nH]c2cc(Cl)ccc12 |  | Active |  | Active | Dose-dependent-effect | 26% |  |  |  |
| Cn1cc(Cc2ccccc2C#N)c2ccccc21 |  |  |  | Active | Dose-dependent-effect |  |  |  |  |
| N#Cc1ccccc1Cc1ccccc1 |  |  |  | Active | Dose-dependent-effect |  |  |  |  |
| Cc1c(Cc2ccccc2C#N)c2ccccc2n1C(=O)OC(C)(C)C |  |  |  | Active | Dose-dependent-effect |  |  |  |  |
| N#Cc1ccccc1Cc1c[nH]c2ccc(Br)cc12 | Active; Showed Higher Activity | Active; Strong Inhibition Observed |  |  | Dose-dependent-effect | 39% |  | 64% |  |
| N#Cc1ccccc1Cc1c[nH]c2cccc(F)c12 |  |  |  | Active | Dose-dependent-effect | 35% |  |  |  |
| Cc1cccc(Cc2c[nH]c3ccccc23)c1C#N | Active; Showed Higher Activity | Active; Strong Inhibition Observed |  | Active | Dose-dependent-effect | 27% |  |  |  |
| Cc1[nH]c2ccccc2c1CCc1ccccc1C#N | Active | Active; Strong Inhibition Observed |  | Active | Dose-dependent-effect |  |  |  |  |
| N#Cc1ccc(Br)cc1Cc1c[nH]c2ccccc12 | Active | Active |  | Active | Dose-dependent-effect | 21% |  |  |  |
| N#Cc1cc(F)ccc1Cc1c[nH]c2ccccc12 | Active; Showed Higher Activity | Active; Strong Inhibition Observed | 48 µg/mL (≈ 192 µM) | Active; Showed Higher Activity Than Positive Control Rsv | Dose-dependent-effect | 19% |  |  | Active |

More lines, main results first:

| inhibition [2] | inhibition [5] | MIC (Pseudomonas aeruginosa [8]) | SMILES | inhibition (Pseudomonas aeruginosa [1]) | inhibition (Pseudomonas aeruginosa [3]) | inhibition (INH) (Pseudomonas aeruginosa [4]) | inhibition (INH) (Pseudomonas aeruginosa [6]) | inhibition (INH) (Pseudomonas aeruginosa [1]) | inhibition (Pseudomonas aeruginosa [7]) |
| --- | --- | --- | --- | --- | --- | --- | --- | --- | --- |
|  | Active; Strong Inhibition Observed |  | Cc1ccc(Cc2c[nH]c3ccccc23)c(C#N)c1 |  | Dose-dependent-effect | 1% |  | 60% |  |
| Active; Showed Higher Activity | Active |  | N#Cc1ccccc1Cc1c[nH]c2ccc(Cl)cc12 | Active | Dose-dependent-effect | 11% |  |  |  |
| Active; Showed Higher Activity | Active; Strong Inhibition Observed | 24 µg/mL (≈ 90 µM) | N#Cc1cccc(Cl)c1Cc1c[nH]c2ccccc12 | Active; Showed Higher Activity Than Positive Control Rsv | Dose-dependent-effect | 4% |  |  | Active |
| Active | Active |  | Cc1ccc2[nH]cc(Cc3ccccc3C#N)c2c1 | Active | Dose-dependent-effect | 50% |  |  |  |
|  | Active; Strong Inhibition Observed |  | Cc1ccc(C#N)c(Cc2c[nH]c3ccccc23)c1 | Active | Dose-dependent-effect | 24% |  |  |  |
| Active; Showed Higher Activity | Active |  | Cc1ccc2c(Cc3ccccc3C#N)c[nH]c2c1 | Active; Showed Higher Activity Than Positive Control Rsv | Dose-dependent-effect | 7% |  |  |  |
| Active |  |  | CCOC(=O)C(C#N)c1c[nH]c2ccccc12 (configuration not stated) | Active | Dose-dependent-effect |  |  |  |  |
| Active; Showed Higher Activity | Active |  | Cc1cccc2[nH]cc(Cc3ccccc3C#N)c12 | Active; Showed Higher Activity Than Positive Control Rsv | Dose-dependent-effect | 17% |  |  |  |
|  | Active; Strong Inhibition Observed |  | COc1cccc2[nH]cc(Cc3ccccc3C#N)c12 | Active | Dose-dependent-effect | 21% |  |  |  |
| Active | Active; Strong Inhibition Observed | 12 µg/mL (≈ 47.9 µM) | N#Cc1ccc(F)cc1Cc1c[nH]c2ccccc12 | Active; Showed Higher Activity Than Positive Control Rsv | Dose-dependent-effect | 19% |  |  | Active |
| Active; Showed Higher Activity | Active; Strong Inhibition Observed | 96 µg/mL (≈ 413 µM) | N#Cc1ccccc1Cc1c[nH]c2ccccc12 | Active; Showed Higher Activity Than Positive Control Rsv | Dose-dependent-effect | 38% | 15% |  | Active |
| Active; Showed Higher Activity | Active; Strong Inhibition Observed |  | N#Cc1cccc(F)c1Cc1c[nH]c2ccccc12 | Active | Dose-dependent-effect | 49% |  |  |  |
|  | Active |  | N#Cc1ccc(Cl)cc1Cc1c[nH]c2ccccc12 | Active | Dose-dependent-effect | 56% |  |  |  |
| Active; Showed Higher Activity |  |  | CCc1ccccc1C#N | Active | Dose-dependent-effect |  | 12% |  |  |
|  | Active; Strong Inhibition Observed |  | CCOC(=O)C(C#N)Cc1c[nH]c2ccccc12 (configuration not stated) | Active | Dose-dependent-effect |  |  |  |  |
